ChEMBL document CHEMBL4433251, “Discovery of BR102375, a new class of non-TZD PPARγ full agonist for the treatment of type 2 diabetes” (Bioorg Med Chem Lett, 2019)
pEC50: −log10 of the molar value.

Legend:
[1] = target: T1, Peroxisome proliferator-activated receptor gamma (Mus musculus) (UniProt P37238); assay: Agonist activity at GAL4-tagged mouse PPARgamma LBD expressed in monkey CV1 cells assessed as receptor transactivation incubated for 24 hrs by luciferase reporter gene assay relative to telmisartan; assay type: cell-based
T1 sequence (whole entry): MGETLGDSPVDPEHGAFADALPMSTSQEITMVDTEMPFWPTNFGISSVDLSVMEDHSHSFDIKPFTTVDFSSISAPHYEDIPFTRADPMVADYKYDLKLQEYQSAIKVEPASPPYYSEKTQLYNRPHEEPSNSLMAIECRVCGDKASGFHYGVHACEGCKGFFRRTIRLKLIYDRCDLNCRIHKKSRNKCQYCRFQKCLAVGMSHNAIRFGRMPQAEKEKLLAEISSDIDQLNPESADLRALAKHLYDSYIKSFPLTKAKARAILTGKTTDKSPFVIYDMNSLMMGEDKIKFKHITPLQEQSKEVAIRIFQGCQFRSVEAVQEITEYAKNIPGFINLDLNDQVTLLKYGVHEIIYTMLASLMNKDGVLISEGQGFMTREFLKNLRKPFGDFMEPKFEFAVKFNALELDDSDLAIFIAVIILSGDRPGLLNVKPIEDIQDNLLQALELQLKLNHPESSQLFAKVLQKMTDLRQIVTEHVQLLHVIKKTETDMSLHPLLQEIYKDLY

[2] = target: T2, Peroxisome proliferator-activated receptor gamma (Homo sapiens) (UniProt P37231); assay: Agonist activity at PPARgamma (unknown origin) assessed as receptor transactivation after 24 hrs by TK-PPRE-Luc expressing cells based luciferase reporter gene assay relative to pioglitazone
T2 sequence (whole entry): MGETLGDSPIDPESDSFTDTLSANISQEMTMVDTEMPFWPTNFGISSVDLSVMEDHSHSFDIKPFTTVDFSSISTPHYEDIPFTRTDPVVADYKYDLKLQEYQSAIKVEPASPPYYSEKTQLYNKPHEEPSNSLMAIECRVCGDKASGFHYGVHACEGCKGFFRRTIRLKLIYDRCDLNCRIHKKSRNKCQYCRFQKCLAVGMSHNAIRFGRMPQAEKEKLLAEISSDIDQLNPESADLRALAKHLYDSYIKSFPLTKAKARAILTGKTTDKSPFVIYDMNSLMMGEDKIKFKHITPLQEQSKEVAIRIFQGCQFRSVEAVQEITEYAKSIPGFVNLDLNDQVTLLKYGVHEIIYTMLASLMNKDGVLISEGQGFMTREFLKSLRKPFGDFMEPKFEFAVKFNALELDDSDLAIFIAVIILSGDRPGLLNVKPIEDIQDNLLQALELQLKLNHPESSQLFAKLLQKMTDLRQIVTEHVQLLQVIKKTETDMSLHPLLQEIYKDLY
In short: (§1)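 Luciferase reporter gene assay in cells transfected with PPRE and luciferase genes; luciferase induction measured over a range of concentrations to derive EC50 and Amax; Amax expressed as a percentage relative to pioglitazone.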

[3] = target: T3, Peroxisome proliferator-activated receptor gamma (Homo sapiens, UniProt P37231); assay: Agonist activity at PPARgamma (unknown origin) assessed as receptor transactivation after 24 hrs by TK-PPRE-Luc expressing cells based luciferase reporter gene assay; in short: as §1
T3 sequence (P37231 whole entry): T2 sequence (whole entry)

Row | SMILES | %max [1] | %max [2] | pEC50 [3]
1 | CCCCc1nc(C)c(Cc2nnc(C)s2)c(=O)n1Cc1ccc(-c2ccccc2-c2noc(=O)[nH]2)cc1 | 71% | – | –
2 | CCCCc1nc(C)c(Cc2nc(Cc3cccc(F)c3)no2)c(=O)n1Cc1ccc(-c2ccccc2-c2noc(=O)[nH]2)cc1 | – | 82% | 5.86
3 | CCCCc1nc(C)c(Cc2nc(Cc3ccccc3)no2)c(=O)n1Cc1ccc(-c2ccccc2-c2noc(=O)[nH]2)cc1 | – | 105% | 5.76
4 | CCCCc1nc(C(C)C)c(Cc2nnc(C(C)(C)C)s2)c(=O)n1Cc1ccc(-c2ccccc2-c2noc(=O)[nH]2)cc1 | 180% | – | –
5 | CCCCc1nc(C)c(Cc2nc(Cc3ccc(F)cc3)no2)c(=O)n1Cc1ccc(-c2ccccc2-c2noc(=O)[nH]2)cc1 | – | 81% | 5.62
6 | CCCCc1nc(C(C)C)c(Cc2nnc(C)s2)c(=O)n1Cc1ccc(-c2ccccc2-c2noc(=O)[nH]2)cc1 | 79% | – | –
7 | CCCCc1nc(C)c(Cc2nc(Cc3cc(F)cc(F)c3)no2)c(=O)n1Cc1ccc(-c2ccccc2-c2noc(=O)[nH]2)cc1 | – | 72% | 5.86
8 | CCCCc1nc(C(C)C)c(Cc2nc(C)ns2)c(=O)n1Cc1ccc(-c2ccccc2-c2noc(=O)[nH]2)cc1 | 79% | – | –
9 | CCCCc1nc(C(C)C)c(Cc2nc(Cc3ccc(F)cc3)no2)c(=O)n1Cc1ccc(-c2ccccc2-c2noc(=O)[nH]2)cc1 | – | 80% | 5.83
10 | CCCCc1nc(C(C)C)c(Cc2nc(C3CC3)no2)c(=O)n1Cc1ccc(-c2ccccc2-c2noc(=O)[nH]2)cc1 | – | 102% | 5.59
11 | CCCCc1nc(C)c(Cc2nnc(-c3ccc(F)cc3)[nH]2)c(=O)n1Cc1ccc(-c2ccccc2-c2noc(=O)[nH]2)cc1 | 71% | – | –
12 | CCCCc1nc(C(C)C)c(Cc2nnc(C)o2)c(=O)n1Cc1ccc(-c2ccccc2-c2noc(=O)[nH]2)cc1 | 80% | – | –
13 | CCCCc1nc(C)c(Cc2nc(C)ns2)c(=O)n1Cc1ccc(-c2ccccc2-c2noc(=O)[nH]2)cc1 | 93% | – | –
14 | CCCCc1nc(C(C)C)c(Cc2nc(Cc3ccccc3)no2)c(=O)n1Cc1ccc(-c2ccccc2-c2noc(=O)[nH]2)cc1 | – | 92% | 5.94
15 | CCCCc1nc(C)c(Cc2noc(-c3ccccc3F)n2)c(=O)n1Cc1ccc(-c2ccccc2-c2noc(=O)[nH]2)cc1 | 150% | – | –
16 | CCCCc1nc(C(C)C)c(Cc2nnc(-c3ccc(OC)cc3)o2)c(=O)n1Cc1ccc(-c2ccccc2-c2noc(=O)[nH]2)cc1 | 73% | – | –
17 | CCCCc1nc(C)c(Cc2nc(C)n[nH]2)c(=O)n1Cc1ccc(-c2ccccc2-c2noc(=O)[nH]2)cc1 | 61% | – | –

Now from value to compound:

Row | %max [1] | %max [2] | pEC50 [3] | SMILES
18 | 233% | – | – | CCCCc1nc(C)c(Cc2noc(C(C)C)n2)c(=O)n1Cc1ccc(-c2ccccc2-c2noc(=O)[nH]2)cc1
19 | – | 68% | 5.38 | CCCCc1nc(C)c(Cc2nc(CCOC)no2)c(=O)n1Cc1ccc(-c2ccccc2-c2noc(=O)[nH]2)cc1
20 | 207% | 93% | 5.98 | CCCCc1nc(C(C)C)c(Cc2nc(C)no2)c(=O)n1Cc1ccc(-c2ccccc2-c2noc(=O)[nH]2)cc1
21 | – | 60% | 5.47 | CCCCc1nc(C)c(Cc2nc(COC)no2)c(=O)n1Cc1ccc(-c2ccccc2-c2noc(=O)[nH]2)cc1
22 | 136% | – | – | CCCCc1nc(C)c(Cc2nc(C)no2)c(=O)n1Cc1ccc(-c2ccccc2-c2noc(=O)[nH]2)cc1
23 | – | 101% | 5.88 | CCCCc1nc(C)c(Cc2nc(C(C)C)no2)c(=O)n1Cc1ccc(-c2ccccc2-c2noc(=O)[nH]2)cc1
24 | 258% | – | – | CCCCc1nc(C)c(Cc2noc(C(C)(C)C)n2)c(=O)n1Cc1ccc(-c2ccccc2-c2noc(=O)[nH]2)cc1
25 | – | 89% | 5.37 | CCCCc1nc(C)c(Cc2nc(C3CC3)no2)c(=O)n1Cc1ccc(-c2ccccc2-c2noc(=O)[nH]2)cc1
